Data on ten compounds can be found in ChEMBL document CHEMBL1154306, “Cembranoid diterpenes from the Caribbean sea whip Eunicea knighti” (2009).

One assay relates to Alteromonas sp. As to the kind of experiment: Antibacterial activity against Alteromonas sp. 11-6DEP at 30 ug/disk after 24 to 48 hrs by disk diffusion method. The following applies: for zone of inhibition at 30 µg/disc: read-out: DIZ. Format: functional. In a few lines: (§1)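 Disk diffusion on agar plates against marine bacterial isolates from a heavily fouled surface, identified by 16S rRNA sequencing. 5.2 mm sterilized paper disks loaded with 30 µg compound in CH2Cl2, dried 3 h at room temperature, then placed on plates spread with 100 µL overnight culture (10^6 cfu/mL). Inhibition zone diameter read after 24 and 48 h at 26 °C. Cu2O 600 µg/disk positive control, CH2Cl2 solvent control, triplicate.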
In general terms: In agar diffusion tests the substance spreads into inoculated agar from a disc or well.

Assay [1] deals with Brucella pseudogrignonensis. As to the kind of experiment: Antibacterial activity against Ochrobactrum pseudogrignonense 4-4DEP after 24 to 48 hrs by disk diffusion method. Format: functional.
The next assay has as its system Oceanobacillus iheyensis. As to the kind of experiment: Antibacterial activity against Oceanobacillus iheyensis 31-C at 30 ug/disk after 24 to 48 hrs by disk diffusion method. The assay is classed as functional. The following applies: for zone of inhibition at 30 µg/disc: read-out: DIZ. In a few lines: as §1
The test system of another assay is Kocuria sp. 10-4DEP. As to the kind of experiment: Antibacterial activity against Kocuria sp. 10-4DEP at 30 ug/disk after 24 to 48 hrs by disk diffusion method. The following applies: for zone of inhibition at 30 µg/disc: read-out: DIZ. Format: functional. In a few lines: as §1
Assay [2] concerns Brucella pseudogrignonensis. As to the kind of experiment: Antibacterial activity against Ochrobactrum pseudogrignonense 21-6PIN after 24 to 48 hrs by disk diffusion method. The assay is classed as functional. In a few lines: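 MIC by agar disk diffusion per NCCLS against the marine isolate 21-6PIN. Loadings per disk were 30, 16, 8, 4, 2, 1 and 0.5 µg, delivered in MeOH, with methanol alone as negative control. Run in triplicate.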

Assay [3] has as its system Bacillus sp. The assay is described as follows: Antibacterial activity against Bacillus sp. 10-6DEP after 24 to 48 hrs by disk diffusion method. The assay is classed as functional. In a few lines: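 MIC by agar disk diffusion (NCCLS) against Bacillus sp. 10-6DEP. Disks loaded with 30, 16, 8, 4, 2, 1 and 0.5 µg delivered in MeOH. Methanol alone as negative control. Triplicate.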

Assay [4] has as its system Bacillus sp. As to the kind of experiment: Antibacterial activity against Bacillus sp. 10-6DEP at 30 ug/disk after 24 to 48 hrs by disk diffusion method. The assay is classed as functional. The following applies: Bacillus sp. (in: firmicutes), read-out: DIZ. In a few lines: as §1
Assay [5] relates to Brucella pseudogrignonensis. As to the kind of experiment: Antibacterial activity against Ochrobactrum pseudogrignonense 21-6PIN at 30 ug/disk after 24 to 48 hrs by disk diffusion method. The assay is classed as functional. To be noted: for zone of inhibition at 30 µg/disc: read-out: DIZ. In a few lines: (§2)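 Marine bacterial isolate from a heavily fouled surface, identified by 16S rRNA gene sequence. Agar disk diffusion: sterilised 5.2 mm paper disks loaded with 30 µg pure compound in CH2Cl2 and dried 3 h at room temperature. Plates were seeded with 100 µL of overnight culture (10^6 cfu/mL) and incubated 24 and 48 h at 26 °C. Read-out was inhibition zone diameter, run in triplicate.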

Assay [6] deals with Brucella pseudogrignonensis. As to the kind of experiment: Antibacterial activity against Ochrobactrum pseudogrignonense 4-4DEP at 30 ug/disk after 24 to 48 hrs by disk diffusion method. The assay is classed as functional. The following applies: for zone of inhibition at 30 µg/disc: read-out: DIZ. In a few lines:
as §2

In another assay the test system is Escherichia coli. The assay is described as follows: Antiquorum sensing activity against Escherichia coli pS401 assessed as inhibition of Pseudomonas putida IsoF derived acyl-homoserinelactone-induced bioluminescence upto 200 ug after overnight incubation. In a few lines:
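Biosensor agar overlay. E. coli pS401 and P. putida IsoF grown in LB broth. 15 mL of each culture mixed into LB soft agar (0.8%) and poured over prewarmed LB agar plates. Paper disks received 10 or 20 µL of a 10 mg/mL compound solution. Plates incubated overnight at 37 °C and luminescence imaged. QS inhibition was scored where light was lost but growth around the disk was unaffected.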

The source made the active and inactive calls. No cut-off for these calls is given here.

Take `C=C(C)[C@H]1CC/C(C)=C/CC[C@@]2(C)O[C@@H]2CC/C(COC(C)=O)=C\[C@@H]1OC(C)=O`: the “diameter of the inhibition zone (DIZ)” value in the assay on Alteromonas sp. and with Kocuria sp. 10-4DEP was “inactive” each time. The MIC in assay [1] is >30 µg; in assay [2] it was 30 µg; in the assay on Bacillus sp. [3], 30 µg. Also, the zone of inhibition at 30 µg/disc in the assay with Oceanobacillus iheyensis is 6 mm; with Bacillus sp. [4], 8 mm; in [5] it was ≥ 10 mm; in [6], 6 mm.
As for `C=C1CC/C=C(\C)CC[C@H](C(=C)C)[C@@H](OC(C)=O)/C=C(/COC(C)=O)CC[C@H]1O`, the “diameter of the inhibition zone (DIZ)” value in the assay with Alteromonas sp. is “inactive”. In addition, the zone of inhibition at 30 µg/disc in the assay with Oceanobacillus iheyensis came to 6 mm; with Kocuria sp. 10-4DEP, 6 mm; in the assay with Bacillus sp. [4], 8 mm; in assay [5], 6 mm; in assay [6] it was 6 mm. For the same compound, the MIC (in assay [2]; against Bacillus sp. [3]) was >30 µg each time. Also, in the assay on Escherichia coli, the outcome was Active.
As to `C=C(C)[C@H]1CC/C(C)=C/CC[C@@](C)(Cl)[C@H](O)CC/C(COC(C)=O)=C\[C@@H]1OC(C)=O`, the “diameter of the inhibition zone (DIZ)” value (in the assay on Alteromonas sp.; in the assay on Kocuria sp. 10-4DEP; in [5]) was “inactive” in each case. Moreover, the zone of inhibition at 30 µg/disc in the assay with Oceanobacillus iheyensis turned out to be 6 mm; in the assay on Bacillus sp. [4] it was 8 mm; in [6] it was 6 mm. Also, the MIC (in assay [2]; against Bacillus sp. [3]) was >30 µg throughout.
Regarding `C=C(C)[C@H]1CC/C(C)=C/C/C=C(\C)[C@H](O)CC/C(COC(C)=O)=C\[C@@H]1OC(C)=O`, the zone of inhibition at 30 µg/disc in the assay with Alteromonas sp. came out at 6 mm; with Oceanobacillus iheyensis, 6 mm; with Kocuria sp. 10-4DEP it was 6 mm; with Bacillus sp. [4], 8 mm; in [5] it was 8 mm; in assay [6], 6 mm. Further, the MIC in assay [1] was >30 µg; in assay [2] it was 30 µg; in the assay with Bacillus sp. [3] it was 30 µg. In addition, in the assay with Escherichia coli, the result was Active.
Take `C=C(C)[C@H]1CC/C(C)=C/C/C=C(/C)[C@@H](O)CC/C(COC(C)=O)=C\[C@@H]1OC(C)=O`: the “diameter of the inhibition zone (DIZ)” value (in the assay with Alteromonas sp.; in the assay with Oceanobacillus iheyensis; in the assay on Kocuria sp. 10-4DEP; in assay [5]) was “inactive” each time. The MIC (in [2]; with Bacillus sp. [3]) was >30 µg each time. For the same compound, the zone of inhibition at 30 µg/disc (in the assay with Bacillus sp. [4]; in assay [6]) was 6 mm each time.
As for `C=C(C)[C@H]1CC/C(C)=C/CC[C@@]2(C)O[C@@H]2CC/C(COC(C)=O)=C\[C@@H]1O` [ASPERDIOL ACETATE], the “diameter of the inhibition zone (DIZ)” value (in the assay on Alteromonas sp.; in the assay with Oceanobacillus iheyensis; with Kocuria sp. 10-4DEP; in [6]) was “inactive” in each case. Besides, the results for the MIC (in [1]; in [2]; in the assay with Bacillus sp. [3]) were >30 µg, 30 µg and 30 µg, respectively. Moreover, the results for the zone of inhibition at 30 µg/disc (with Bacillus sp. [4]; in [5]) were 8 mm and ≥ 10 mm, respectively.
Regarding `C=C(C)[C@H]1CC/C(C)=C/CC[C@@]2(C)O[C@@H]2CC/C(CO)=C\[C@@H]1O` [ASPERDIOL], the “diameter of the inhibition zone (DIZ)” value (in the assay on Alteromonas sp.; in the assay with Oceanobacillus iheyensis; in the assay on Kocuria sp. 10-4DEP; in assay [6]) was “inactive” throughout. In addition, the MIC in assay [2] is >30 µg; against Bacillus sp. [3], 4 µg. Further, the figures for the zone of inhibition at 30 µg/disc (with Bacillus sp. [4]; in [5]) were 6 mm and 8 mm, respectively.
Regarding `C=C(C)[C@@H]1C/C=C(/C=O)CC[C@H]2O[C@]2(C)CC/C=C(\C)CC1` [KNIGHTAL], the zone of inhibition at 30 µg/disc with Alteromonas sp. is 6 mm; in the assay on Oceanobacillus iheyensis, 6 mm; with Kocuria sp. 10-4DEP it was 8 mm; with Bacillus sp. [4], 8 mm; in assay [5], 6 mm. Besides, the MIC worked out at 8 µg in [1], 8 µg in [2] and 16 µg in the assay on Bacillus sp. [3]. Also, the outcome in the assay on Escherichia coli was Active. In assay [6], the “diameter of the inhibition zone (DIZ)” value was “inactive”.
`C=C(C)[C@@H]1C/C=C(/COC(C)=O)CC[C@H]2O[C@]2(C)CC/C=C(\C)CC1` [KNIGHTOL ACETATE]: the “diameter of the inhibition zone (DIZ)” value (in the assay on Alteromonas sp.; with Kocuria sp. 10-4DEP; in assay [6]) was “inactive” each time. The MIC is 8 µg in [1], 8 µg in assay [2] and 30 µg in the assay on Bacillus sp. [3]. Besides, the zone of inhibition at 30 µg/disc (in the assay on Oceanobacillus iheyensis; in the assay with Bacillus sp. [4]; in assay [5]) was 6 mm in each case.
For `C=C(C)[C@@H]1C/C=C(/CO)CC[C@H]2O[C@]2(C)CC/C=C(\C)CC1` [KNIGHTOL], the zone of inhibition at 30 µg/disc with Alteromonas sp. was 6 mm; in the assay on Oceanobacillus iheyensis it was 6 mm; with Kocuria sp. 10-4DEP, ≥ 10 mm; in the assay on Bacillus sp. [4] it was ≥ 10 mm; in assay [5], 6 mm. For the same compound, the MIC in assay [2] is 8 µg; in the assay with Bacillus sp. [3] it was 2 µg. Moreover, in the assay on Escherichia coli, the outcome was Active. In assay [6], the “diameter of the inhibition zone (DIZ)” value is “inactive”.
